CHO parental Ca – counter-screen for OX1R antagonists: effect in parental CHO cells; parental CHO-K1, ATP-induced calcium, Fluo-8 fluorescence; hit rate 0.63% among 330,000; inhibition, % at 5.6 µM;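 active = inhibition above that plate's mean sample inhibition plus 3 SD, cut at about 26% in these data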;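 note: 0% = ATP-challenged DMSO wells and 100% = DMSO wells without ATP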
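material = parental CHO cells | also added = ATP as calcium-mobilizing challenge | dosing = single point at 5.6 µM | detection = intracellular calcium via Fluo-8 no-wash fluorescent dye | read-out = % inhibition | benchmarks = low control ATP plus DMSO, high control DMSO only | repeats = one well per compound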
GPR7 antag – antagonists of human GPR7 (neuropeptides B/W receptor 1); AID 1861; GPR7-expressing cells, fluorescence antagonist assay; P48145; hit rate 1.1% among 290,000; inhibition, % at 4.4 µM; in the data active = inhibition above about 16%, passing the limit was not always enough;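 note: cells stimulated with the agonist NPW; 0% = agonist with vehicle and 100% = vehicle without agonist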
OX1R antag-1 – antagonists of human orexin 1 receptor. O43613. CHO/OX1R cells, Fluo-8 calcium fluorescence, orexin A. inhibition, % at 5 µM. hit rate 0.43% among 330,000. AID 434989;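 active = inhibition above its plate's threshold, mean inhibition of all tested compounds on the plate plus 3 SD, cut at about 37% in these data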;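 note: 0% = orexin A challenge wells and 100% = SB-334867-A antagonist wells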
TAAR1 ag – agonists of human TAAR1; CHO RD-HGA16 TAAR1, Fluo-8 calcium fluorescence; vehicle wells 0%, saturating PEA agonist 100%; Q96RJ0; hit rate 0.99% among 360,000; activation, % at 3 µM; AID 624467;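 active = activation above the mean activation of all test compounds in the run plus 3 SD, cut at about 38% in these data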
Target sequence (Q96RJ0 whole entry, looked up): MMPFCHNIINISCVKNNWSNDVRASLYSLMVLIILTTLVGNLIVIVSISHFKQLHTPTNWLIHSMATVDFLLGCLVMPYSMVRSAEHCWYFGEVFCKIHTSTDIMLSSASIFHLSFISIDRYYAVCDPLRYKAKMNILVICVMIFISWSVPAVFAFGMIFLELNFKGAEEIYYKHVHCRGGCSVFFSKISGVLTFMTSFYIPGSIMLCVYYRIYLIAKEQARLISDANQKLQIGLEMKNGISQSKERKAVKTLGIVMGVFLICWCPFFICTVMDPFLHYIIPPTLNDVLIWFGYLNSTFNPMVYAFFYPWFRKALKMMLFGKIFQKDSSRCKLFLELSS
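Test system: RD-HGA16 (CHO) cells co-expressing Gα16 and hTAAR1 | Doses: Single dose, 3 µM | Schedule: 17-24 h seeding, 75 min 37 °C dye, 30 min RT | Evaluation: % activation from peak over basal fluorescence ratio, DMSO-to-PEA scaled | Technique: Kinetic Fluo-8 calcium fluorescence | Benchmarks: Low control DMSO, high control PEA (EC100)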
OX1R antag-2 – OX1R (human) antagonism | O43613 | OX1R-expressing cells, FRET antagonist read-out | inhibition, % at 6.6 µM | hit rate 1.8% among 330,000 | AID 485270; in the data active = inhibition mostly above about 38%, no sharp cut-off; inactive = mostly below about 40%;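 note: 0% = agonist challenge alone and 100% = reference antagonist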
TAAR1 antagonist – human TAAR1 antagonism; Q96RJ0; CHO RD-HGA16 TAAR1, Fluo-8 calcium fluorescence, antagonist; inhibition, % at 3 µM; hit rate 1.5% among 360,000; AID 624466;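 active = inhibition above a per-plate cutoff, the mean inhibition of test compounds on that plate plus 3 SD, cut at about 49% in these data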;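 note: 0% = DMSO plus EC80 beta-PEA response and 100% = DMSO alone without agonist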
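Test system – hTAAR1-expressing CHO RD-HGA16 cells, Gα16-coupled · Also added – β-PEA at EC80 concentration, post-compound challenge · Compound – 3 µM, single point · Incubation – dye loading 75 min at 37 °C, then 30 min room temperature · Measured by – Fluo-8 intracellular calcium dye fluorescence, real-time kinetic reads · Benchmarks – vehicle and agonist controls · Replicates – singlicate, one well per test compound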
Active calls of the source: *; nt = not tested or not shown. In the library only some 4.6% were active in any assay of this set; here they are far more common.

SMILES | CHO parental Ca | GPR7 antag | OX1R antag-1 | TAAR1 ag | OX1R antag-2 | TAAR1 antagonist
CN(C)c1ccc(Sc2ccc3nc(N)nc(N)c3c2)cc1 | nt | nt | nt | 44* | nt | 12
Cc1cc(C)c(C#N)c(SCc2[nH]nc3c2C(c2ccc(F)cc2)C(C#N)=C(N)O3)n1 (centres undefined) | -17 | 16 | -33 | 8 | 75* | -6
O=c1[nH]c(=O)c2cc([N+](=O)[O-])cc([N+](=O)[O-])c2[nH]1 | -7 | -4 | -14 | 5 | 52* | -14
Cc1cc(C(=O)Nc2ccccc2Cc2ccccc2)no1 | -23 | -18 | -24 | 6 | 14 | -26
O=C(Nc1cc([N+](=O)[O-])ccc1O)c1ccc2c(c1)C(=O)N(Cc1ccco1)C2=O | -4 | 2 | -4 | 4 | 32 | 16
COc1ccc(NC(=O)Cn2nnc(-c3ccccc3NS(=O)(=O)c3ccccc3)n2)cc1 | 43* | -5 | 23 | nt | 26 | nt
COc1ccc(CNC(=O)CN2C(=O)c3ccccc3C2=O)cc1 | -10 | -3 | -21 | -1 | -3 | -1
CCc1nnc(NC(=O)CSc2nnc(Cc3cc(=O)[nH]c(=O)[nH]3)n2-c2cccc(OC)c2)s1 | -2 | 17* | -10 | 0 | 12 | 14
COc1ccc(CCNc2ncnc3sccc23)cc1OC | 76* | 9 | 42* | 11 | 58 | 32
O=C1CCCCC1C1(O)C(=O)Nc2ccccc21 (centres undefined) | nt | nt | nt | 3 | nt | 3
O=C1c2cccc3c([N+](=O)[O-])ccc(c23)C(=O)N1c1ccccn1 | 17 | 23 | 20 | 1 | 68* | 27
Cc1ccc(-c2[nH]nc(N)c2N=Nc2ccccc2C)cc1 | 56* | -29 | 14 | 3 | 48 | -11
CCOc1ncccc1C(=O)Nc1nnc(C2CC2)s1 | -12 | 0 | 9 | 3 | 74* | 5
CCc1ccc(-c2cc(C)no2)cc1S(=O)(=O)N1CCOc2ccccc21 | -19 | -5 | -27 | 3 | 49* | 3
O=C(CN1C(=O)C2C3C=CC(C3)C2C1=O)OCC(=O)c1ccc([N+](=O)[O-])cc1 (centres undefined) | 2 | 5 | -16 | -2 | 58* | 1
CN(C)c1ccc(/C=C(\C#N)C(=O)OCC(=O)N(C)C2CCS(=O)(=O)C2)cc1 (centres undefined) | -4 | nt | 1 | 3 | 35* | 14
CCN(c1ccccc1)S(=O)(=O)c1cnc[nH]1 | 1 | -1 | -4 | 3 | 3 | 2
O=C(COC(=O)CNC(=O)c1cccs1)Nc1ccc(C(F)(F)F)cc1[N+](=O)[O-] | -3 | nt | -8 | 2 | 27 | 9
CCCCCCSc1ccc([C@H]2N[C@@](CC(C)C)(C(=O)OC)[C@H]3C(=O)N(C)C(=O)[C@@H]23)cc1OC | -23 | nt | -40 | 0 | 2 | 1
c1ccc(CNc2nc(NCc3ccccc3)c3ccccc3n2)cc1 | 75* | 74* | 89* | nt | 7 | nt
COc1ccccc1NC(=S)N1CCN(C(=O)C2CCCO2)CC1 (centres undefined) | 9 | -9 | -23 | 3 | 5 | -7
CCOC(=O)CCNC(=O)N1CCCC(CNS(=O)(=O)c2cccs2)C1 (centres undefined) | -3 | -8 | -11 | 0 | 22 | 10
Cc1ccc(C(=O)NC(=S)NNC(=O)c2ccccc2[N+](=O)[O-])cc1 | 2 | -13 | -11 | 38* | 13 | 3
Cc1ccc(SC(C)C(=O)NCCC2=CCCCC2)cc1 (centres undefined) | -6 | -2 | -20 | 0 | 8 | -33
CSc1nc2nccc(-c3ccc(-c4ccccc4)cc3)n2n1 | -25 | -5 | 1 | 5 | 44* | 8
O=C(c1ccccc1NS(=O)(=O)c1ccc([N+](=O)[O-])cc1[N+](=O)[O-])N1O[C@@H]2C=C[C@H]1C2 | -8 | nt | -7 | -1 | 46* | -12
Cc1c(NC(=O)/C(C#N)=C/c2ccc(-c3cccc(Cl)c3)o2)c(=O)n(-c2ccccc2)n1C | -30 | 6 | 6 | 2 | 75* | -19
Cc1ccc(S(=O)(=O)N/N=C/c2ccc3nccnc3c2)cc1 | -8 | -19 | -7 | 1 | 23 | -18
Fc1cc(F)c2nc(Nc3nc4cc5c(cc4s3)OCO5)sc2c1 | -8 | -6 | -9 | 3 | 13 | 61*

Screening results: PubChem BioAssay, The Scripps Research Institute Molecular Screening Center
